{"source": "PubChem BioAssay AID373", "about": "(The Scripps Research Institute Molecular Screening Center, 2006)", "target": "Sphingosine 1-phosphate receptor 3 (Homo sapiens) (UniProt Q99500)", "sequence (Q99500 whole entry, looked up)": "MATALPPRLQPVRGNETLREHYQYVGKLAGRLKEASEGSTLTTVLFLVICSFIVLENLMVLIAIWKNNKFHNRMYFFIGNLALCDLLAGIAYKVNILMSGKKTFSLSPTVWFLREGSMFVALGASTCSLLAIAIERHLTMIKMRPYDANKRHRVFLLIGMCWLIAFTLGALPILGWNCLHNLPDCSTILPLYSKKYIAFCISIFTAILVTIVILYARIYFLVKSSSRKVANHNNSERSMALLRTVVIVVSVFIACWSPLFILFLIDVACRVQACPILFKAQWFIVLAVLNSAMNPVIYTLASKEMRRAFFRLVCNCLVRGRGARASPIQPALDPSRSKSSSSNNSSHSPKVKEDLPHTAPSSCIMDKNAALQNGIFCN", "experiment": "activators of S1P3 receptor signaling – cell-based, primary and confirmation, NFAT-BLA reporter, primary screen (AID 373)", "summary_of_the_method": "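Measure – % activation relative to 1 µM S1P (100%), per plate · System – stable CHO line with human S1P3, Gα16, NFAT-BLA reporter · Timing – cells plated overnight, compound 4 h 37 °C, substrate 2 h RT · Technique – fluorescent BLA substrate, ex 405 nm, em 460/535 nm ratio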", "key": {"[1]": {"details": "S1P3 NFAT-BLA reporter cells, agonism, FRET ratio, at 4.5 µM, stronger effect = higher value, relative to 1 µM S1P, basal subtracted"}}, "note": "Among all 60,000 compounds or so, about 60 (0.1%) were called active.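 How the source made its calls: active means activation above the screen-wide mean plus 3 SD (cut at about 4.5% in these data, passing the limit was not always enough); inactive means the rest, inconclusive results apart.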 Many of the other results were omitted from the sample, so actives are more common in it than they were."}
{"smiles": "CC(NC(=O)c1cc(-c2ccccc2)on1)c1ccccc1", "note": "(stereo not drawn)", "values": [{"measurement": "activation", "setting": "[1]", "value": "-1.3% (inactive)"}]}
{"smiles": "O=C(Nc1ccc2c(c1)nc1n2CCCCC1)c1cc(S(=O)(=O)N2CCOCC2)ccc1Cl", "values": [{"measurement": "activation", "setting": "[1]", "value": "-0.4% (inactive)"}]}
{"smiles": "C=C(C)c1cccc(C(C)(C)NC(=O)N2CCN(c3ncccn3)CC2)c1", "values": [{"measurement": "activation", "setting": "[1]", "value": "-0.9% (inactive)"}]}
{"smiles": "CC(C)C(=O)Nc1c(C(=O)c2ccc(F)cc2)oc2ccccc12", "values": [{"measurement": "activation", "setting": "[1]", "value": "-0.2% (inactive)"}]}
{"smiles": "O=C(CN1CCOCC1)N1CCCc2c1c(=O)oc1ccc(OCc3ccccc3)cc21", "values": [{"measurement": "activation", "setting": "[1]", "value": "-1% (inactive)"}]}
{"smiles": "COCCOC(=O)C1=C(C)N=c2s/c(=C\\c3cccs3)c(=O)n2C1c1cccs1", "note": "(stereo not drawn)", "values": [{"measurement": "activation", "setting": "[1]", "value": "-2% (inactive)"}]}
{"smiles": "CC1(C)CC(=O)c2cc(OCC(=O)NCC3CCCO3)ccc2O1", "note": "(stereo not drawn)", "values": [{"measurement": "activation", "setting": "[1]", "value": "-0.8% (inactive)"}]}
{"smiles": "CN(CCc1ccccn1)S(=O)(=O)c1ccc2c3c(cccc13)C(=O)N2", "values": [{"measurement": "activation", "setting": "[1]", "value": "0.3% (inactive)"}]}
{"smiles": "CC(=O)N1CC2(C)CN(C(C)=O)CC(C)(C1)C2=O", "values": [{"measurement": "activation", "setting": "[1]", "value": "0% (inactive)"}]}
{"smiles": "Cc1ccc2c(c1)sc1ncc(NC(=O)c3ccccc3)c(=O)n12", "values": [{"measurement": "activation", "setting": "[1]", "value": "-1.1% (inactive)"}]}
{"smiles": "O=C(NCCc1ccco1)c1nn(Cc2ccccc2)c(=O)c2ccccc12", "values": [{"measurement": "activation", "setting": "[1]", "value": "0.7% (inactive)"}]}
{"smiles": "Cc1ccnc(N2C(=O)c3ccccc3C2Nc2ccc3c(c2)OCCO3)c1", "note": "(stereo not drawn)", "values": [{"measurement": "activation", "setting": "[1]", "value": "0.3% (inactive)"}]}
{"smiles": "COc1ccc(OC)c(NC(=O)CSc2nc3cccnc3n2C)c1", "values": [{"measurement": "activation", "setting": "[1]", "value": "0.2% (inactive)"}]}
{"smiles": "COc1ccc(Cn2c(=O)sc3ccccc32)cc1OC", "values": [{"measurement": "activation", "setting": "[1]", "value": "-0.4% (inactive)"}]}
{"smiles": "O=C(NC(c1ccccc1)c1ccccc1)N1CCN(CCO)CC1", "values": [{"measurement": "activation", "setting": "[1]", "value": "0.8% (inactive)"}]}
{"smiles": "C=CCn1c(N)c(S(=O)(=O)c2cccs2)c2nc3ccccc3nc21", "values": [{"measurement": "activation", "setting": "[1]", "value": "-0.5% (inactive)"}]}
{"smiles": "CC(C)Cn1c(N)c(C(=O)NCc2cccs2)c2nc3ccccc3nc21", "values": [{"measurement": "activation", "setting": "S1P3 NFAT-BLA reporter cells, agonism, FRET ratio; at 4.5 µM; stronger effect = higher value; relative to 1 µM S1P, basal subtracted", "value": "8.2% (active)"}, {"measurement": "activation", "setting": "S1P3 NFAT-BLA reporter cells, agonism, FRET ratio; measured here: confirmation screen, triplicate average; at 4.5 µM; stronger effect = higher value; relative to 1 µM S1P, basal subtracted", "value": 5.4, "unit": "%"}]}
{"smiles": "C=CCn1c(N)c(C(=O)OCC(C)C)c2nc3ccccc3nc21", "values": [{"measurement": "activation", "setting": "[1]", "value": "0.4% (inactive)"}]}
{"smiles": "CCCOC(=O)CC1C(=O)NCCN1Cc1ccc(F)cc1", "note": "(stereo not drawn)", "values": [{"measurement": "activation", "setting": "[1]", "value": "0.3% (inactive)"}]}
{"smiles": "COc1cc(OC)cc(C(=O)Nc2ncc3c(n2)CC(C)(C)CC3=O)c1", "values": [{"measurement": "activation", "setting": "[1]", "value": "-1.1% (inactive)"}]}
{"smiles": "CN1CCN(C(=O)c2ccc(NS(=O)(=O)c3ccccc3)cc2)CC1", "values": [{"measurement": "activation", "setting": "[1]", "value": "-0.2% (inactive)"}]}
{"smiles": "CCOc1cc(C(=O)N2CCc3cc(OC)c(OC)cc3C2)ccc1OC(F)F", "values": [{"measurement": "activation", "setting": "[1]", "value": "-0.2% (inactive)"}]}
{"smiles": "COc1ccc(S(=O)(=O)N2CCN(C(=O)c3cccs3)CC2)cc1OC", "values": [{"measurement": "activation", "setting": "[1]", "value": "0% (inactive)"}]}
{"smiles": "Cc1c2cnn(-c3ccccc3)c(=O)c2c(C)n1CCCC(=O)N1CCN(C)CC1", "values": [{"measurement": "activation", "setting": "[1]", "value": "-1.3% (inactive)"}]}
{"smiles": "COc1ccc(C(=O)OCC(=O)c2ccc(C)c(S(=O)(=O)N3CCOCC3)c2)cc1OC", "values": [{"measurement": "activation", "setting": "[1]", "value": "-1% (inactive)"}]}
{"smiles": "CC1(C)CC(CCC(=O)Nc2ccccc2Cl)C(=O)O1", "note": "(stereo not drawn)", "values": [{"measurement": "activation", "setting": "[1]", "value": "-0.9% (inactive)"}]}
{"smiles": "Cc1ccccc1-n1c(SCC(=O)NCc2cccs2)nnc1-c1ccncc1", "values": [{"measurement": "activation", "setting": "[1]", "value": "0.9% (inactive)"}]}
{"smiles": "CC1(C)Oc2ccc(C(=O)N3CCOCC3)cc2N(CC(=O)Nc2ccccc2)C1=O", "values": [{"measurement": "activation", "setting": "[1]", "value": "-0.1% (inactive)"}]}
{"smiles": "CCCCc1nc2c(=O)[nH]c3ccccc3c2o1", "values": [{"measurement": "activation", "setting": "[1]", "value": "-0.4% (inactive)"}]}
{"smiles": "C=CCn1c(C2CC(=O)N(c3ccc(C)cc3)C2)nc2ccccc21", "note": "(stereo not drawn)", "values": [{"measurement": "activation", "setting": "[1]", "value": "-2.5% (inactive)"}]}
{"smiles": "O=C(COc1ccccc1)N1CCc2ccccc2C1", "values": [{"measurement": "activation", "setting": "[1]", "value": "0.4% (inactive)"}]}
{"smiles": "CC(=O)CSc1nnc(CSc2ncccn2)n1C1CCCCC1", "values": [{"measurement": "activation", "setting": "[1]", "value": "-0.6% (inactive)"}]}
{"smiles": "CC1(C)CC(=O)C(C2=NC(C)(C)Cc3ccccc32)=C(O)C1", "values": [{"measurement": "activation", "setting": "[1]", "value": "-2% (inactive)"}]}
{"smiles": "CC(C)C(=O)Nc1cccc(C(=O)Nc2ccc3c(c2)OCO3)c1", "values": [{"measurement": "activation", "setting": "[1]", "value": "-1.2% (inactive)"}]}
{"smiles": "COc1ccc(OC)c2c1sc(=NC(=O)CN1C(=O)CCC1=O)n2C", "values": [{"measurement": "activation", "setting": "[1]", "value": "-2.3% (inactive)"}]}
{"smiles": "OCc1nc(CO)n(Cc2ccccc2)n1", "values": [{"measurement": "activation", "setting": "[1]", "value": "-1% (inactive)"}]}
{"smiles": "COc1ccc(N2C(=O)CN=C2Nc2cccc(C)c2C)cc1OC", "values": [{"measurement": "activation", "setting": "[1]", "value": "0.2% (inactive)"}]}
{"smiles": "CCCc1nnc(NC(=O)CN2C(=O)c3ccccc3S2(=O)=O)s1", "values": [{"measurement": "activation", "setting": "[1]", "value": "-1% (inactive)"}]}
{"smiles": "CCOC(=O)c1sc(/N=C/Nc2nc(C)c(C(=O)OCC)s2)nc1C", "values": [{"measurement": "activation", "setting": "[1]", "value": "-1.5% (inactive)"}]}
{"smiles": "N#CCCN(CCC#N)c1nnc(-c2ccccc2)s1", "values": [{"measurement": "activation", "setting": "[1]", "value": "-0.2% (inactive)"}]}
{"smiles": "CCOC(=O)C1C(=O)C=C(c2ccc(OC)cc2)CC1c1ccco1", "note": "(stereo not drawn)", "values": [{"measurement": "activation", "setting": "[1]", "value": "-1.9% (inactive)"}]}
{"smiles": "Cc1nc(SC(C)C)[nH]c(=O)c1Cc1ccccc1", "values": [{"measurement": "activation", "setting": "[1]", "value": "0.1% (inactive)"}]}
{"smiles": "CCCc1cc(=O)oc2c(C)c(O)c(CN3CCCCC3)cc12", "values": [{"measurement": "activation", "setting": "[1]", "value": "-2.1% (inactive)"}]}
{"smiles": "CCC(=O)Nc1ccccc1C(=O)N1CCN(Cc2ccccc2)CC1", "values": [{"measurement": "activation", "setting": "[1]", "value": "-1.1% (inactive)"}]}
{"smiles": "NS(=O)(=O)c1ccc(NS(=O)(=O)/C=C/c2ccccc2)cc1", "values": [{"measurement": "activation", "setting": "[1]", "value": "1.3% (inactive)"}]}
{"smiles": "Cc1occc1C(=O)Nc1cccc(Cn2cccn2)c1", "values": [{"measurement": "activation", "setting": "[1]", "value": "-0.4% (inactive)"}]}
{"smiles": "COc1ncnc2sc3c(c12)CCCC3", "values": [{"measurement": "activation", "setting": "[1]", "value": "-0.3% (inactive)"}]}
{"smiles": "COc1ccc(C)cc1S(=O)(=O)NC1CCCCC1", "values": [{"measurement": "activation", "setting": "[1]", "value": "-0.3% (inactive)"}]}
{"smiles": "CCOc1cccc(/C(O)=C2/C(=O)C(=O)N(CCOC)C2c2ccncc2)c1", "note": "(stereo not drawn)", "values": [{"measurement": "activation", "setting": "[1]", "value": "-1.3% (inactive)"}]}
{"smiles": "CCOC(=O)c1sc(NC(=O)C(CC)Sc2nccn2C)nc1C", "note": "(stereo not drawn)", "values": [{"measurement": "activation", "setting": "[1]", "value": "-1.7% (inactive)"}]}
{"smiles": "Cc1cccc(NC(=O)CN2CCCN(S(=O)(=O)c3ccc(Br)s3)CC2)c1", "values": [{"measurement": "activation", "setting": "[1]", "value": "-1.4% (inactive)"}]}
{"smiles": "CCOC(=O)c1cc(-c2nnc(-c3cc(OC)c(OC)c(OC)c3)o2)c(C)nc1C", "values": [{"measurement": "activation", "setting": "[1]", "value": "-1.5% (inactive)"}]}
{"smiles": "CCOC(=O)c1c(C(C#N)C#N)cc(C)nc1C", "values": [{"measurement": "activation", "setting": "[1]", "value": "-3.8% (inactive)"}]}
{"smiles": "O=C(Cn1nnc(-c2ccccc2)n1)NCc1ccccc1", "values": [{"measurement": "activation", "setting": "[1]", "value": "-0.5% (inactive)"}]}
{"smiles": "Cc1cc(C)nc(SCc2nnc(SCC(=O)Nc3ncc(C)s3)n2Cc2ccco2)n1", "values": [{"measurement": "activation", "setting": "[1]", "value": "0% (inactive)"}]}
{"smiles": "CCn1ncc(C2=NOC(C(=O)Nc3ccccc3C(=O)OC)C2)c1C", "note": "(stereo not drawn)", "values": [{"measurement": "activation", "setting": "[1]", "value": "-0.6% (inactive)"}]}
{"smiles": "CC1Cc2cc(/C(O)=C3\\C(=O)C(=O)N(CCN4CCOCC4)C3c3ccccc3F)ccc2O1", "note": "(stereo not drawn)", "values": [{"measurement": "activation", "setting": "[1]", "value": "0.5% (inactive)"}]}
{"smiles": "CC1CN(C(=O)CN2C(=O)NC(C)(c3ccccc3)C2=O)CC(C)O1", "note": "(stereo not drawn)", "values": [{"measurement": "activation", "setting": "[1]", "value": "1.6% (inactive)"}]}
{"smiles": "O=C1NC(Nc2nc3ccccc3s2)(C(F)(F)F)C(=O)N1C1CCCCC1", "note": "(stereo not drawn)", "values": [{"measurement": "activation", "setting": "[1]", "value": "-0.5% (inactive)"}]}
{"smiles": "Cc1nc(SCC(=O)Nc2cc(C)on2)c2c3c(sc2n1)CCCC3", "values": [{"measurement": "activation", "setting": "[1]", "value": "-0.8% (inactive)"}]}
{"smiles": "CCOc1ccc(NC(=O)N(CCC(C)C)C(C)c2ccco2)cc1", "note": "(stereo not drawn)", "values": [{"measurement": "activation", "setting": "[1]", "value": "-0.3% (inactive)"}]}
{"smiles": "Cc1cc(=O)n(C)c(=O)n1CCCNc1ccccc1", "values": [{"measurement": "activation", "setting": "[1]", "value": "-0.2% (inactive)"}]}
